From ChEMBL document CHEMBL5104108, “Concise synthesis and biological activity evaluation of novel pyrazinyl-aryl urea derivatives against several cancer cell lines, which can especially induce T24 apoptotic and necroptotic cell death” (RSC Med Chem, 2022)
Calls of active or inactive are those of the source. The calls are words filed in the database; no cut-off is given here.

Columns and labels:
[1] = AUC (0 to 48 hrs) in Sprague-Dawley rat at 12 mg/kg, IG measured HPLC analysis; assay type: ADME, organism-based; parameters: time < 48 hr, dose 12 mg/kg, route ig; details: in vivo, po
T-24 [2] = assay: Up-regulation of RIPK1 expression in human T24 cells at 7.5 to 10 uM measured after 16 hrs by Western blot analysis; assay type: functional, cell-based; details: dose 7.5-10 µM
T-24 [3] = assay: Induction of apoptosis in human T24 cells assessed as increase in caspase-3 expression at 0 to 5 uM measured by Western blot analysis; assay type: functional, cell-based; details: dose 0-5 µM
Procedure, shortened: (§1)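 Apoptosis-related proteins measured by Western blot in T24 lysates: 40 μg protein per lane by SDS-PAGE, PVDF transfer, primary and peroxidase-linked secondary antibodies, ECL detection, densitometry of gray values with β-actin as loading control.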

T-24 [4] = assay: Down-regulation of MLKL expression in human T24 cells at 7.5 to 10 uM measured in presence of 60 uM Nec-1 after 16 hrs by Western blot analysis; assay type: functional, cell-based; details: dose 7.5-10 µM
Procedure, shortened: (§2)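 T24 cells co-incubated 16 h with or without Nec-1 (60 μM). Lysates quantified by BCA, 40 μg protein resolved by SDS-PAGE, transferred to PVDF, probed with primary and peroxidase-conjugated secondary antibodies, detected by ECL. Band gray values normalized to β-actin loading control.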

[5] = Absorption rate constant in Sprague-Dawley rat at 12 mg/kg, IG measured HPLC analysis; assay type: ADME, organism-based; details: in vivo, po
T-24 [6] = assay: Up-regulation of MLKL expression in human T24 cells at 2.5 to 7.5 uM measured by ELISA assay; assay type: functional, cell-based; details: dose 2.5-7.5 µM
Procedure, shortened: (§3)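 T24 cells pretreated, collected, diluted in PBS, counted and stored overnight at −20 °C. After membrane disruption, lysates centrifuged at 5000 × g for 5 min (4 °C). RIPK1, RIPK3 and MLKL levels then measured with ELISA kits.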

T-24 [7] = assay: Up-regulation of MLKL expression in human T24 cells at 7.5 to 10 uM measured after 16 hrs by Western blot analysis; assay type: functional, cell-based; details: dose 7.5-10 µM
T-24 [8] = assay: Induction of apoptosis in human T24 cells assessed as increase in cleaved caspase-3 expression at 0 to 5 uM measured by Western blot analysis; assay type: functional, cell-based; details: dose 0-5 µM; procedure, shortened: as §1
T-24 [9] = assay: Induction of apoptosis in human T24 cells assessed as decrease in Bcl-2 expression at 5 to 7.5 uM measured by Western blot analysis; assay type: functional, cell-based; details: dose 5-7.5 µM; procedure, shortened: as §1
MGC-803 = assay: Antiproliferative activity against human MGC-803 cells measured after 48 hrs by MTT assay; assay type: functional, cell-based; details: MGC-803, 48 h
Procedure, shortened: (§4)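 Cells seeded 5 × 10^3 per well, grown overnight at 37 °C, then exposed to compound at final 1–40 μM (1, 2.5, 5, 7.5, 10, 12.5, 15, 20, 30, 40 μM) for the stated period. MTT added, 4 h at 37 °C, formazan dissolved in DMSO, absorbance read. IC50 = concentration killing 50% of cells relative to untreated control; mean ± S.D. of four independent experiments.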

[10] = Absorption rate constant in Sprague-Dawley rat at 6 mg/kg, IG measured HPLC analysis; assay type: ADME, organism-based; details: in vivo, po
[11] = AUMC in Sprague-Dawley rat at 12 mg/kg, IG measured HPLC analysis; assay type: ADME, organism-based; details: in vivo, po
T-24 [12] = assay: Up-regulation of p-RIPK3 expression in human T24 cells at 7.5 to 10 uM measured after 16 hrs by Western blot analysis; assay type: functional, cell-based; details: dose 7.5-10 µM
T-24 [13] = assay: Up-regulation of RIPK1 expression in human T24 cells at 2.5 to 7.5 uM measured by ELISA assay; assay type: functional, cell-based; details: dose 2.5-7.5 µM; procedure, shortened: as §3
T-24 [14] = assay: Down-regulation of p-MLKL expression in human T24 cells at 7.5 to 10 uM measured in presence of 60 uM Nec-1 after 16 hrs by Western blot analysis; assay type: functional, cell-based; details: dose 7.5-10 µM; procedure, shortened: as §2
[15] = Cmax in Sprague-Dawley rat at 6 mg/kg, IG measured HPLC analysis; assay type: ADME, organism-based; parameters: dose 6 mg/kg, route ig; details: in vivo, po
T-24 [16] = assay: Up-regulation of RIPK3 mRNA expression in human T24 cells at 7.5 to 12.5 uM measured by RT-PCR analysis; assay type: functional, cell-based; details: dose 7.5-12.5 µM
Procedure, shortened: (§5)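 Total T24 RNA extracted with TRIzol. RT-PCR normalized to GAPDH, relative expression by 2−ΔΔCt versus control. Incubation 16 h for RIPK1/RIPK3/MLKL. At least three independent experiments, each in triplicate.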

[17] = AUC (0 to 48 hrs) in Sprague-Dawley rat at 6 mg/kg, IG measured HPLC analysis; assay type: ADME, organism-based; parameters: time < 48 hr, dose 6 mg/kg, route ig; details: in vivo, po
T-24 [18] = assay: Up-regulation of MLKL mRNA expression in human T24 cells at 7.5 to 12.5 uM measured by RT-PCR analysis; assay type: functional, cell-based; details: dose 7.5-12.5 µM; procedure, shortened: as §5
T-24 [19] = assay: Induction of apoptosis in human T24 cells assessed as increase in cleaved caspase-8 expression at 0 to 5 uM measured by Western blot analysis; assay type: functional, cell-based; details: dose 0-5 µM; procedure, shortened: as §1
T-24 [20] = assay: Induction of intracellular reactive oxygen species production in human T24 cells assessed as ROS level at 10 uM measured after 16 hrs by flow cytometry analysis; assay type: functional, cell-based
Procedure, shortened: (§6)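 After 16 h treatment, floating and adherent T24 cells pooled and loaded with DCFH-DA (final 10 μM) for 30 min at 37 °C in the dark, washed, resuspended in PBS and analyzed by flow cytometry; fluorescence also quantified by luminescence spectrometry. ROS expressed relative to control; mean ± S.D. of three independent experiments.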

T-24 [21] = assay: Up-regulation of p-RIPK1 expression in human T24 cells at 7.5 to 10 uM measured after 16 hrs by Western blot analysis; assay type: functional, cell-based; details: dose 7.5-10 µM
T-24 [22] = assay: Up-regulation of RIPK1 mRNA expression in human T24 cells at 7.5 to 12.5 uM measured by RT-PCR analysis; assay type: functional, cell-based; details: dose 7.5-12.5 µM; procedure, shortened: as §5
[23] = Half-life in Sprague-Dawley rat at 12 mg/kg, IG measured HPLC analysis; assay type: ADME, organism-based; details: in vivo, po
T-24 [24] = assay: Induction of apoptosis in human T24 cells assessed as increase in Cytochrome c expression at 5 to 7.5 uM measured by Western blot analysis; assay type: functional, cell-based; details: dose 5-7.5 µM; procedure, shortened: as §1
T-24 [25] = assay: Induction of necroptosis in human T24 cells assessed as viable cells at 12.5 uM and measured by trypan blue exclusion assay; assay type: functional; details: read-out: Activity
Procedure, shortened: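 T24 cells (2 × 10^5/well) exposed for 16 h with or without Nec-1 (60 μM), then stained with trypan blue. Viable and dead cells counted. Result given as % viable cells relative to untreated control.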

T-24 [26] = assay: Induction of intracellular reactive oxygen species production in human T24 cells assessed as ROS level at 7.5 uM measured after 16 hrs by flow cytometry analysis; assay type: functional, cell-based; procedure, shortened: as §6
T-24 [27] = assay: Down-regulation of VEGFR-1 mRNA expression in human T24 cells at 5 to 10 uM measured by RT-PCR analysis; assay type: functional, cell-based; details: dose 5-10 µM
T-24 [28] = assay: Induction of apoptosis in human T24 cells assessed as increase in caspase-8 expression at 0 to 5 uM measured by Western blot analysis; assay type: functional, cell-based; details: dose 0-5 µM; procedure, shortened: as §1
T-24 [29] = assay: Up-regulation of caspase-8 mRNA expression in human T24 cells at 2.5 to 7.5 uM measured after 10 hrs by RT-PCR analysis; assay type: functional, cell-based; details: dose 2.5-7.5 µM
T-24 [30] = assay: Antiproliferative activity against human T24 cells measured after 72 hrs by MTT assay; assay type: functional, cell-based; details: T-24, 72 h; procedure, shortened: as §4

AUC(0-t) at 48 h [1]: 75800 ng·h/mL | Ka [5]: 0.107 h⁻¹ | IC50 (MGC-803): 6.91 µM | Ka [10]: 0.098 h⁻¹ | AUMC [11]: 1494860 hr2.ng/ml | Cmax [15]: 1190 ng/mL | AUC(0-t) at 48 h [17]: 30800 ng·h/mL | half-life [23]: 7.17 h
Compound: O=C(Nc1ccc(C(F)(F)F)cc1)Nc1cccc(CNc2nccnc2Cl)c1
Activity (T-24 [2]): Active | Activity (T-24 [3]): Active | Activity (T-24 [4]): Active | Activity (T-24 [6]): Active | Activity (T-24 [7]): Active | Activity (T-24 [8]): Active | Activity (T-24 [9]): Active | Activity (T-24 [12]): Active | Activity (T-24 [13]): Active | Activity (T-24 [14]): Active | Activity (T-24 [16]): Active | Activity (T-24 [18]): Active | Activity (T-24 [19]): Active | Activity (T-24 [20]): Active | Activity (T-24 [21]): Active | Activity (T-24 [22]): Active | Activity (T-24 [24]): Active | viability at 12.5 µM (T-24 [25]): 24.8% | Activity (T-24 [26]): Active | Activity (T-24 [27]): Active | Activity (T-24 [28]): Active | Activity (T-24 [29]): Active | IC50 (T-24 [30]): 3.55 µM
